Reference: ChEMBL document CHEMBL5154720, “In silico screening-based discovery of novel covalent inhibitors of the SARS-CoV-2 3CL protease” (Eur J Med Chem, 2022)

Tests used:
[1] = target: Replicase polyprotein 1ab (Severe acute respiratory syndrome coronavirus 2) (UniProt P0DTD1); test: Inhibition of SARS-CoV-2 3CL protease using MCA-AVLQSGFR-Lys(Dnp)-Lys-NH2 fluorogenic peptide as substrate incubated for 30 mins at 50 uM and measured by FRET assay relative to control
Procedure, shortened: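 Recombinant SUMO-tag-cleaved 3CLpro (E. coli BL21(DE3), Ni-NTA, Q-Sepharose, size exclusion), 50 nM final, preincubated 30 min with compound in 50 mM Tris pH 7.3, 1 mM EDTA; reaction started with 20 μM final FRET substrate. Fluorescence 320/405 nm read every 30 s for 5 min; initial velocity relative to DMSO control. Mean ± SD of three independent experiments.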

[2] = target: Replicase polyprotein 1ab (Severe acute respiratory syndrome coronavirus 2, UniProt P0DTD1); test: Inhibition of SARS-CoV-2 3CL protease using MCA-AVLQSGFR-Lys(Dnp)-Lys-NH2 fluorogenic peptide as substrate incubated for 30 mins and measured by FRET assay

Cc1cccc(C)c1NC(=O)CSc1nc2c(cc1C#N)C(=O)CCC2
inhibition [1]: 15.2%

O=C(CC1C(=O)NCCN1C(=O)CCl)Nc1cccc(Cl)c1 (stereo unspecified)
inhibition [1]: 87.6% | IC50 [2]: 8.5 µM

Cn1c(CN2CCC(C(N)=O)CC2)c(C#N)c2ccccc21
inhibition [1]: 24.1%

NS(=O)(=O)c1ccc(NC(=O)C(=O)c2ccc[nH]2)cc1
inhibition [1]: 31.4%

CN(C(=O)CN1CC(C=O)c2ccccc21)c1ccccc1 (stereo unspecified)
inhibition [1]: 32.6%

NC(=O)CN1C(=O)C(O)(CC(=O)/C=C\c2ccc3c(c2)OCO3)c2ccccc21 (stereo unspecified)
inhibition [1]: 55.2% | IC50 [2]: 36.1 µM

CC1=C(C#N)C(=O)N(CCCO)C(=O)/C1=N\Nc1ccc(Br)cc1C(=O)O
inhibition [1]: 65.5% | IC50 [2]: 19.1 µM

O=C(/C=C/c1cn(CC(O)CN2CCOCC2)c2ccccc12)c1cccs1 (stereo unspecified)
inhibition [1]: 22.3%
